This passage reports logD, Ki and Hill coefficient results from ChEMBL document CHEMBL1123350, “Synthesis and beta-adrenergic receptor blocking potency of 1-(substituted amino)-3-(4-indolyloxy)propan-2-ols” (J Med Chem, 1986).

Data set [1] in a line: Distribution coefficient value of the compound. In kind it is physicochemical. The following applies: octanol/water. The gist of the method:
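Shake-flask partition between 0.1 M potassium phosphate pH 7.4 and 1-octanol, each phase presaturated with the other. Compound at 0.1–1.0 mg/mL in buffer, shaken 30 min, left 10 min, spun 600g 10 min at room temperature. Aqueous-phase absorbance read before and after partition at a per-compound wavelength. D = (Aorig−Aextr)/(Aextr·f), with f the octanol:buffer volume ratio. Run twice.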

Data set [2] in a line: In vitro for binding affinity against beta adrenergic receptor in rat cortex. The gist of the method: (§1)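 Male Sprague–Dawley rat cortex or cerebellum membranes, washed in HEPES–EDTA pH 7.5 and resuspended in NaCl–Tris–MgCl2 pH 7.5. Bound ligand collected by filtration and gamma-counted; isoproterenol 25 μM defines nonspecific binding. IC50 and Hill n by nonlinear regression; Ki by Cheng–Prusoff for the eutomer. Run at least twice.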

For a further data set, the species on record is Rattus norvegicus. As to the kind of experiment: Hill coefficient value assayed against rat beta adrenergic receptor. An outline of the steps: as §1
Data set [3] is described as follows: In vitro for binding affinity against beta adrenergic receptor in rat cerebellum. In kind it is tissue-based. An outline of the steps:
as §1

For `OC(CNCCc1ccc(Cl)c(Cl)c1)COc1cccc2[nH]ccc12` (stereo not given), the logD in data set [1] was determined as 2.5. Besides, the Ki in data set [2] was 6 nM; in data set [3], 11 nM. In addition, in the data set listed under Rattus norvegicus, the Hill coefficient is over 0.9.

With `OC(CNCCc1ccc(F)cc1)COc1cccc2[nH]ccc12` (stereo not given), the logD in data set [1] came out at 2. The Ki in data set [2] is 5 nM; in data set [3], 4 nM. The compound also returned a Hill coefficient in the data set filed under Rattus norvegicus of over 0.9.

Compound `OC(CNCCc1ccccc1)COc1cccc2[nH]ccc12` (stereo not given) yielded a logD in data set [1] of 1.7. In addition, the Ki in data set [2] was 5 nM; in data set [3], 4 nM. In the data set listed under Rattus norvegicus, this compound displayed a Hill coefficient of over 0.9.

Consider `OC(CNCc1ccccc1F)COc1cccc2[nH]ccc12` (stereo not given), for which, in data set [1], the logD amounted to 2. Also, the results for the inhibition constant (Ki) in data set [2] and in data set [3] were 60 nM and 45 nM, respectively. In the data set listed under Rattus norvegicus, this compound gave a Hill coefficient of over 0.9.

For the compound `OC(CNCc1ccc(F)cc1)COc1cccc2[nH]ccc12` (stereo not given), the logD in data set [1] is 1.9. The Ki turned out to be 125 nM in data set [2] and 80 nM in data set [3]. In the data set filed under Rattus norvegicus, this compound displayed a Hill coefficient of over 0.9.

`COc1ccc(CCNCC(O)COc2cccc3[nH]ccc23)cc1OC` (stereo not given): the logD in data set [1] amounted to 1.1. Moreover, the Ki in data set [2] amounted to 3 nM; in data set [3], 7 nM. In addition, the Hill coefficient in the data set listed under Rattus norvegicus was over 0.9.

For the compound `O=[N+]([O-])c1ccc(CCNCC(O)COc2cccc3[nH]ccc23)cc1` (stereo not given), the logD in data set [1] was found to be 1.5. Moreover, the Ki amounted to 5 nM in data set [2] and 8 nM in data set [3]. This compound gave a Hill coefficient in the data set listed under Rattus norvegicus of over 0.9.

`Nc1ccc(CCNCC(O)COc2cccc3[nH]ccc23)cc1` (stereo not given) registered a logD in data set [1] of 0.3. Further, the Ki came out at 25 nM in data set [2] and 22 nM in data set [3]. The same compound showed a Hill coefficient in the data set filed under Rattus norvegicus of over 0.9.

For `CC(C)NCC(O)COc1cccc2[nH]ccc12` (stereo not given) [PINDOLOL], the logD in data set [1] is -0.3. Further, the Ki in data set [2] and in data set [3] was 1 nM in each case. In addition, the Hill coefficient in the data set filed under Rattus norvegicus was over 0.9.

`CC(C)(CO)NCC(O)COc1cccc2[nH]ccc12` (stereo not given) displayed a logD in data set [1] of -0.6. The Ki in data set [2] and in data set [3] was 2 nM in each case. In addition, the Hill coefficient in the data set listed under Rattus norvegicus is over 0.9.

One may read the logD as the decadic logarithm of the distribution of all forms, ionised or not, between an organic phase and buffer at a given pH. As a reminder, the Ki is the equilibrium dissociation constant of an inhibitor or competing ligand from its target. The low end stands for a stronger hold on the target, the high end for a looser hold on the target. For orientation: Hill coefficient means a measure of the steepness of the concentration-response curve.
